Assay results collected from several papers.
CA1: Carbonic anhydrase 1 (CA1, Homo sapiens, UniProt P00915)
ADRA2A: Alpha-2A adrenergic receptor (ADRA2A, Homo sapiens, UniProt P08913)
CA2: Carbonic anhydrase 2 (CA2, Homo sapiens, UniProt P00918)

`Cc1cccc(CC(=O)Nc2nnc(S(N)(=O)=O)s2)c1` gave a Ki of 0.0424 µM (CA1; enzyme activity; inhibitor; stopped-flow).
For `Cc1cc(Oc2ncccc2CN2CCN(c3ccccc3Cl)CC2)ccc1-c1c(C)c(=O)[nH]c(=O)n1C`, the Ki was 0.08 µM (ADRA2A; ligand displacement; radioligand).
For `NS(=O)(=O)c1cnc(NC(=O)CC2CCCCC2)s1`, the Ki was 1.58 µM (CA1; enzyme activity; inhibitor; stopped-flow).
For `CC(C)(C(=O)O)c1ccc(C(O)CCCN2CCC(C(O)(c3ccccc3)c3ccccc3)CC2)cc1` (stereo not drawn), the Ki was 17.9 µM (CA2; enzyme activity; inhibitor; absorbance).
With `C#CCOC(=O)c1ccc(=O)oc1` the Ki was over 100 µM (CA1; enzyme activity; inhibitor; stopped-flow).
`Cc1cc(Oc2ncccc2CN2CCN(c3ccc(Cl)cc3)CC2)ccc1-c1c(C)c(=O)[nH]c(=O)n1C` gave a Ki of 0.576 µM (ADRA2A; ligand displacement; radioligand).
With `O=C(NCc1cn(-c2ccc(Cl)cc2)nn1)c1ccc(=O)oc1` the Ki was over 100 µM (CA1; enzyme activity; inhibitor; stopped-flow).
The Ki of `CCOC(=O)N1CCC(=C2c3ccc(Cl)cc3CCc3cccnc32)CC1` is reported as 8.09 µM (CA1; enzyme activity; inhibitor).
`Cc1ccc(OC(=O)c2ccc(=O)oc2)cc1` gave a Ki of over 100 µM (CA1; enzyme activity; inhibitor; stopped-flow).
With `CC(C(=O)Nc1nnc(S(N)(=O)=O)s1)C1CCCCC1` (stereo not drawn) the Ki was 0.0183 µM (CA2; enzyme activity; inhibitor; stopped-flow).
For `COc1ccnc(C[S+]([O-])c2nc3ccc(OC(F)F)cc3[nH]2)c1OC` (stereo not drawn), the Ki was 8.72 µM (CA2; enzyme activity; inhibitor; absorbance).
`COc1ccc(N2CCN(Cc3cccnc3Oc3ccc(-c4c(C)c(=O)[nH]c(=O)n4C)c(C)c3)CC2)cc1` has a Ki of 1.32 µM (ADRA2A; ligand displacement; radioligand).
`NS(=O)(=O)c1nnc(NC(=O)C2CCC3(CCCCC3)C2)s1` (stereo not drawn) has a Ki of 0.22 µM (CA1; enzyme activity; inhibitor; stopped-flow).
`COc1ccc(-n2cc(CNC(=O)c3ccc(=O)oc3)nn2)cc1` has a Ki of over 100 µM (CA1; enzyme activity; inhibitor; stopped-flow).
With `CN(C/C=C/C#CC(C)(C)C)Cc1cccc2ccccc12` the Ki was 20.3 µM (CA2; enzyme activity; inhibitor; absorbance).
The Ki of `Cc1cc(Oc2ncccc2CN2CCN(c3ccccc3C)CC2)ccc1-c1c(C)c(=O)[nH]c(=O)n1C` is reported as 0.0594 µM (ADRA2A; ligand displacement; radioligand).
The Ki of `Nc1ccc(S(=O)(=O)c2ccc(N)cc2)cc1` is reported as 11.6 µM (CA1; enzyme activity; inhibitor).
The Ki of `Cc1cc(Oc2ncccc2CN2CCN(Cc3ccccc3Cl)CC2)ccc1-c1c(C)c(=O)[nH]c(=O)n1C` is reported as 0.0812 µM (ADRA2A; ligand displacement; radioligand).
